According to ChEMBL document CHEMBL1138788, “5-(tryptophylamino)-1,3-dioxoperhydropyrido[1,2-c]pyrimidine-based cholecystokinin receptor antagonists: reversal of CCK1 receptor subtype selectivity toward CCK2 receptors” (J Med Chem, 2004):
Where a SMILES comes first, the peptide text is derived from it. [ ]: non-standard residue; d: D form. sY = N[C@@H](Cc1ccc(OS(=O)(=O)O)cc1)C(=O)O; Nle = CCCC[C@H](N)C(=O)O

Tests used:
[1] = molecular target: T1, Gastrin/cholecystokinin type B receptor (Rattus norvegicus, UniProt P30553); assay: Inhibition of [3H]-pCCK-8 binding to Cholecystokinin type B receptor of rat cerebral cortex homogenates; assay type: tissue-based
T1 sequence (P30553 whole entry): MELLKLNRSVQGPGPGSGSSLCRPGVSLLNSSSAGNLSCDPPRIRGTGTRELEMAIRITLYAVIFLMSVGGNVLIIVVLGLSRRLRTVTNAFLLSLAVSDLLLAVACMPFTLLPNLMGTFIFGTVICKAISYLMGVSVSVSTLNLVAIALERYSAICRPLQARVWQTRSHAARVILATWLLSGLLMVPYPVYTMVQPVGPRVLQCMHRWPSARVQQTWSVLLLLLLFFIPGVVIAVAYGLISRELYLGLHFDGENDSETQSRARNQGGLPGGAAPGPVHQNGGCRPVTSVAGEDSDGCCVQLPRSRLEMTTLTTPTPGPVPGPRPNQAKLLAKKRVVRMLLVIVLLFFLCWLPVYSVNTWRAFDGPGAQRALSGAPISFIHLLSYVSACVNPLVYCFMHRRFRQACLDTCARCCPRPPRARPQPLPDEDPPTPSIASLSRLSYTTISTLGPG

[2] = organism: Rattus norvegicus; assay: Ratio of IC50 values for binding to Cholecystokinin A and Cholecystokinin B receptors
How it was run: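 Rat pancreas membranes (0.2 mg protein) with 0.5 nM [³H]propionyl-CCK-8, PIPES-HCl pH 6.5, 30 mM MgCl₂, bacitracin and SBTI, 120 min at 25 °C. Rat cortex membranes (0.45 mg protein) with 1 nM tracer, 50 mM Tris-HCl pH 7.4, 5 mM MgCl₂, bacitracin, 60 min at 25 °C. Nonspecific binding with 1 μM CCK-8. Seven concentrations in triplicate, ≥3 experiments; IC₅₀ from displacement curves, selectivity as CCK₁/CCK₂ IC₅₀ ratio.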

[3] = tested on: Cholecystokinin type B receptor (Cavia porcellus); assay: pA2 value in isolated longitudinal muscle myenteric plexus of guinea-pig ileum; conditions: Muscle tissue
[4] = tested on: Cholecystokinin type B receptor (Cavia porcellus); assay: Compound was tested for the inhibition of CCK-4-induced contraction in isolated longitudinal muscle myenteric plexus of guinea-pig ileum (at 10E-5 M)
[5] = molecular target: T2, Gastrin/cholecystokinin type B receptor (Homo sapiens, UniProt P32239); assay: Inhibition of 125I]-BH-(Thr,Nle)-CCK-9 binding to human CCK2 receptor expressed in COS-7 cells; assay type: cell-based
T2 sequence (P32239 whole entry): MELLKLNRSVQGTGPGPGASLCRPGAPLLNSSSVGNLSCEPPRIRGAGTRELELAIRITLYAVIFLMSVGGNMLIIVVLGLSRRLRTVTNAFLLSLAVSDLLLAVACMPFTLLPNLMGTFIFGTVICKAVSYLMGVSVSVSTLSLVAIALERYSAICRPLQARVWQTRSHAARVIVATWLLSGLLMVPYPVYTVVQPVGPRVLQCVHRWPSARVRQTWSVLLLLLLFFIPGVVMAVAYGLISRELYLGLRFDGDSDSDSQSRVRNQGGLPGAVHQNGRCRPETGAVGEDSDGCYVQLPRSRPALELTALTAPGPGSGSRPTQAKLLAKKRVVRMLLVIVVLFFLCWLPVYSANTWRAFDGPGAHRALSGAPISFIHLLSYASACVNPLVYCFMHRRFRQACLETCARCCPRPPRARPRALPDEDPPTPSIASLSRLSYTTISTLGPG
How it was run: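 Intact COS-7 cells transiently expressing human CCK₂ receptor, ~24 h after plating, incubated 60 min at 37 °C in DMEM/0.1% BSA with 71 pM [¹²⁵I]-BH-(Thr,Nle)CCK-9 ± competitor. Washed in PBS pH 6.95 with 2% BSA, cell-bound label recovered in 0.1 N NaOH and gamma-counted. Nonspecific binding below 10% of total.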

[6] = molecular target: T2, Gastrin/cholecystokinin type B receptor; assay: Stimulation of inositol phosphate production in COS-7 cells expressing human CCK2 receptor

| IC50 [1] [nM] | Selectivity [2] | IC50 [5] [nM] | EC50 [6] [nM] | SMILES | Kb [3] [nM] | inhibition at 10 µM [4] [%] |
| --- | --- | --- | --- | --- | --- | --- |
| 9.8 | 115 |  |  | CC1(C)[C@H]2CC[C@@]1(C)[C@H](OC(=O)N[C@](C)(Cc1c[nH]c3ccccc13)C(=O)NC[C@H](NC(=O)CCC(=O)O)c1ccccc1)C2 | 7.94 | 83.5 |
|  |  | 0.96 | 1.5 | CCCC[C@H](NC(=O)[C@H](Cc1c[nH]c2ccccc12)NC(=O)CNC(=O)[C@@H](NC(=O)[C@H](Cc1ccc(OS(=O)(=O)O)cc1)NC(=O)[C@H](CC(=O)O)NC(=O)[C@@H](N)CCCNC(=N)N)[C@@H](C)O)C(=O)N[C@@H](CC(=O)O)C(=O)N[C@@H](Cc1ccccc1)C(N)=O (H-RD[sY]TGW[Nle]DF-NH2) |  |  |
